pEC50, pIC50, pKd: −log10 of the molar value. The source made the active and inactive calls. No cut-off for these calls is given here.
Tests used:
[1] = Therapeutic index, TC50 for human CEM cells to EC50 for SIV; format: cell-based, CCRF-CEM
[2] = target: T1, Peptidyl-prolyl cis-trans isomerase A (Homo sapiens, UniProt P62937); assay: Binding affinity to human cyclophilin A by intrinsic tryptophan fluorescence titration assay; conditions: for pKd: read-out: Kd
Method in brief: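 CypA intrinsic tryptophan fluorescence titration in 20 mM Tris–HCl, 100 mM NaCl, pH 7.4, at 25 °C, with compounds from 10 mM DMSO stocks. Excitation was 280 nm and emission was read at 340 nm. Kd was obtained by fitting intensity against final compound concentration to F₀/F = 1 + Ka·C.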

[3] = system: Simian immunodeficiency virus; assay: Antiviral activity against SIV in human CEM cells assessed as inhibition of virus-induced cytopathogenicity; format: functional, organism-based, CCRF-CEM; conditions: Simian immunodeficiency virus, CCRF-CEM; read-out: EC50
Method in brief: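 SIV syncytium assay in CEM174 cells (2 × 10⁵ cells/ml) infected with 100 TCID₅₀ SIV per well alongside serial compound dilutions. Cultures were kept 5 days at 37 °C in humidified 5% CO₂, then giant-cell formation was scored microscopically. EC₅₀ is the concentration protecting cells from SIV cytopathogenicity by 50%.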

[4] = target: Protease (Human immunodeficiency virus 1) (UniProt Q9YQ12); assay: Inhibition of HIV1 protease
Protease (Human immunodeficiency virus 1), sequence (Q9YQ12 as listed by the source): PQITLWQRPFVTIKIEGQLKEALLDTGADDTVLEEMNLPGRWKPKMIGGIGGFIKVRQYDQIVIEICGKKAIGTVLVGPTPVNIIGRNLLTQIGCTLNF
Method in brief: (§1)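 HIV-1 protease was preincubated with inhibitor (DMSO) for 20 min at room temperature in 0.1 M MES, 0.2 M NaCl, 5 mM EDTA, pH 5.5. The reaction was started with substrate Lys-Ala-Arg-Val-Leu-Phe(NO₂)-Glu-Ala-Met, and hydrolysis was followed as the A280 decrease over 40 min. Inhibition ratio was taken from Ai/A₀, with and without inhibitor.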

[5] = target: Structural capsid protein (Human immunodeficiency virus 1) (UniProt Q76129); assay: Binding affinity to HIV1 capsid assessed as assembly rate per minute by ultraviolet spectrophotometry assay
Structural capsid protein (Human immunodeficiency virus 1), sequence (Q76129 as listed by the source): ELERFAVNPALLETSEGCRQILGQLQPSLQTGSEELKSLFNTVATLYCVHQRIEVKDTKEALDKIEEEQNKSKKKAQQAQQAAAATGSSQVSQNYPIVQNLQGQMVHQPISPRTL
Method in brief: (§2)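 Turbidity was read at 350 nm every 10 s after a short equilibration delay. Assembly rate (mOD/min) was taken from the initial slope of absorbance versus time.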

[6] = Cytotoxicity against human CEM cells; format: cell-based; conditions: CEM cells (CCRF-CEM), read-out: TC50 (the source's name)
[7] = target: Human immunodeficiency virus type 1 integrase (Human immunodeficiency virus 1) (UniProt Q7ZJM1); assay: Inhibition of HIV1 integrase at 20 uM; set-up: scale not given: the % may be the effect or the level left
Human immunodeficiency virus type 1 integrase (Human immunodeficiency virus 1), sequence (Q7ZJM1 as listed by the source): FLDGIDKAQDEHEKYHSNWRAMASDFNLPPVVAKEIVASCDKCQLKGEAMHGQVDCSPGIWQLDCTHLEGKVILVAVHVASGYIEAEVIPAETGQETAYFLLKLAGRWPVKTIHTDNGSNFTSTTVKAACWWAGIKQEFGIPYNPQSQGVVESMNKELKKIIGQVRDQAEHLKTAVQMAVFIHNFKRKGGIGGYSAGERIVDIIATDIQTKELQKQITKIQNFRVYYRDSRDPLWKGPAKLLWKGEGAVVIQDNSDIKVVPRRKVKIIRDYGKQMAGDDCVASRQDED
Method in brief: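 Recombinant HIV-1 integrase (E. coli) was preincubated with compound for 30 min. It was then incubated for 30 min at 37 °C on plate-immobilized donor duplex in Tris–HCl pH 7.8, 25 mM NaCl, 7.5 mM MgCl₂, 5 mM β-mercaptoethanol and BSA. Biotinylated target duplex was added for 1 h at 37 °C. Integration products were detected by pNPP phosphatase read-out at A405, and inhibition was taken as the decrease in final absorbance.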

[8] = target: Protease (Human immunodeficiency virus 1) (UniProt Q9YQ12); assay: Inhibition of HIV1 protease assessed as decrease in UV absorbance; conditions: concentration not given here; method in brief: as §1
[9] = target: T1, Peptidyl-prolyl cis-trans isomerase A; assay: Inhibition of human cyclophilin A at 6 degC
Method in brief: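 PPIase assay at 6 °C in 50 mM HEPES, 100 mM NaCl, using Suc-AAPF-pNA substrate (3 mM stock in THF with 480 mM LiCl). A390 was recorded for 20 s after about a 6 s mixing delay. Cis–trans rate constants came from nonlinear least-squares fits to an integrated first-order equation, and IC₅₀ was calculated from these.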

[10] = target: Structural capsid protein (Human immunodeficiency virus 1) (UniProt Q76129); assay: Binding affinity to HIV1 capsid assessed as assembly rate per minute at 0.5:1 drug to protein ratio by ultraviolet spectrophotometry assay; method in brief: as §2
[11] = target: Structural capsid protein (Human immunodeficiency virus 1) (UniProt Q76129); assay: Binding affinity to HIV1 capsid assessed as assembly rate per minute at 2:1 drug to protein ratio by ultraviolet spectrophotometry assay; method in brief: as §2
[12] = target: Structural capsid protein (Human immunodeficiency virus 1) (UniProt Q76129); assay: Binding affinity to HIV1 capsid assessed as assembly rate per minute at 1:1 drug to protein ratio by ultraviolet spectrophotometry assay; method in brief: as §2

T1 sequence (P62937 whole entry): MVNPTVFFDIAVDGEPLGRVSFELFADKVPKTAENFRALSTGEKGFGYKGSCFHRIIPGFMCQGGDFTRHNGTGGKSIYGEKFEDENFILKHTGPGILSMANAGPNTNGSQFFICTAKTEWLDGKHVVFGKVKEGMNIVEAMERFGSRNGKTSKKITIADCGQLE

Row | SMILES | selectivity ratio [1] | Kd [2] | pEC50 [3] | Activity [4] | Activity (milli optical density/minute) [5] | CC50 [6] | Activity [7] | pKd [2] | inhibition [8] | pIC50 [9] | Activity [5] | Activity (milli optical density/minute) [10] | Activity (milli optical density/minute) [11] | Activity (milli optical density/minute) [12]
1 | Cc1ccccc1NC(=S)Nc1ccc2c(c1)C(=O)OC2 | 17 | Not Active | 5.55 | inactive | 65.7 | 46.9 µM | < 20% |  |  |  |  |  |  | 
2 | O=C1OCc2ccc(NC(=S)Nc3cccc(Cl)c3)cc21 | 20 |  | 5.38 | inactive | 49.2 | 86 µM | < 20% | 3.88 | < 5% |  |  |  |  | 
3 | O=C1OCc2ccc(NC(=S)Nc3ccc(Cl)cc3)cc21 | 14 |  | 5.21 | inactive | 49.6 | 83.9 µM | < 20% | 3.65 |  |  |  |  |  | 
4 | Cc1ccc(NC(=S)Nc2ccc(S(=O)(=O)Nc3nccs3)cc2)cc1Cl | 3 |  | 4.97 |  | 27.4 | 37 µM |  | 4.29 |  | 6.80 |  |  |  | 
5 | CCN(CC)c1nc(C)cc(NCCNC(=S)Nc2cccc(Br)c2)n1 | 2 |  | 5.26 |  |  | 8.43 µM |  | 3.70 |  |  | inactive |  |  | 
6 | O=C1OCc2ccc(NC(=S)Nc3cc(F)cc(F)c3)cc21 | 11 |  | 5.21 | inactive | 63.6 | 69.1 µM | < 20% | 3.29 |  |  |  |  |  | 
7 | Cc1cccc(NC(=S)Nc2ccc3c(c2)C(=O)OC3)c1 | 1 |  | 4.94 | inactive | 64.6 | 16 µM | < 20% | 3.85 |  |  |  |  |  | 
8 | Cc1cc(NS(=O)(=O)c2ccc(NC(=S)Nc3ccc(Cl)cc3)cc2)no1 | 9 |  | 5.39 |  | 29 | 37.8 µM |  | 3.97 |  | 6.16 |  | 52.2 | 19.4 | 42
9 | Cc1ccc(NC(=S)Nc2ccc3c(c2)C(=O)OC3)cc1Cl | 4 |  | 5.34 | inactive | 19.6 | 18.7 µM | < 20% | 4.02 |  | 6.23 |  |  |  | 
10 | Cc1cc(NS(=O)(=O)c2ccc(NC(=S)Nc3ccc(F)cc3)cc2)no1 | 11 |  | 5.16 |  | 73.8 | 75.4 µM |  | 3.96 |  | 6.46 |  |  |  | 
11 | O=C1OCc2ccc(NC(=S)Nc3ccc(F)cc3)cc21 | 5 |  | 4.80 | inactive | 55.7 | 83.7 µM | < 20% | 3.64 |  |  |  |  |  | 
12 | Cc1cc(NS(=O)(=O)c2ccc(NC(=S)Nc3ccccc3C)cc2)no1 | 8 |  | 5.21 |  | 64.8 | 48.4 µM |  | 3.93 |  | 6.22 |  |  |  | 
13 | Cc1cc(NS(=O)(=O)c2ccc(NC(=S)Nc3ccc(C)c(Cl)c3)cc2)no1 | 127 |  | 6.22 |  | 36.4 | 74.4 µM |  | 4.25 | < 5% | 6.19 |  |  |  | 
14 | Cc1cc(NS(=O)(=O)c2ccc(NC(=S)Nc3cccc(Cl)c3)cc2)no1 | 92 |  | 6.00 |  | 15.8 | 91.9 µM |  | 4.10 |  | 6.48 |  | 43.2 | 11.4 | 38.4
15 | Cc1ccc(NC(=S)Nc2ccc(C)c([N+](=O)[O-])c2)cc1Cl | 12 |  | 5.51 | inactive | 60 | 38.8 µM | < 20% | 4.05 |  | 6.34 |  |  |  | 
16 | CCN(CC)c1nc(C)c([N+](=O)[O-])c(NCCNC(=S)Nc2ccc(C)c(Cl)c2)n1 | 7 |  | 5.20 |  | 91 | 44.2 µM |  | 4.13 |  | 6.13 |  |  |  | 
